The values below come from PubChem BioAssay AID588575 (Sanford-Burnham Center for Chemical Genomics, 2011).

The target in this assay is Bcl-2-like protein 10 (Homo sapiens) (UniProt Q9HD36). The assay can be described thus: small molecules blocking Bcl-B/Bim BH3 binding – biochemical, fluorescence polarization, GST-Bcl-B, FITC-Bim, SAR follow-up (AID 588575). As to conditions: GST-Bcl-B / FITC-Bim peptide. Put shortly: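 material = recombinant GST-Bcl-B protein without C-terminal transmembrane region | probe or stimulus = FITC-Bim peptide probe | compound dosing = 10 concentrations, 2-fold steps | schedule = 20 min at 4 °C preincubation, 10 min probe step at room temperature | detection = fluorescence polarization, excitation 485 nm, emission 530 nm | evaluation = IC50 via sigmoidal curve fitting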
On the technique in general: Polarisation of emitted light reports the rotation of a fluorescent probe.

Broadly, the IC50 is the point on the concentration scale where inhibition reaches its midpoint. By pIC50 is commonly meant the negative decadic logarithm of the IC50, by convention in mol/L.

Molecules are shown by their SMILES. pIC50: −log10 of the molar value. Active and inactive are the calls of the source.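 Rule for the calls: active = IC50 at or below 20 µM; inactive = the rest.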

Bcl-2-like protein 10 (Homo sapiens), sequence (Q9HD36 whole entry, looked up): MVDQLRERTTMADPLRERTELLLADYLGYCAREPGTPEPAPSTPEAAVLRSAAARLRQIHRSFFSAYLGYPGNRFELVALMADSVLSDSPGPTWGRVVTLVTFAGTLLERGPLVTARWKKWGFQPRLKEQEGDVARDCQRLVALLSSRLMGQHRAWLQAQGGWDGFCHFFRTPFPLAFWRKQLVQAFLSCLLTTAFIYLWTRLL

For the compound `Cn1c(NCCO)nc2c(c1=O)C1(CCCCC1)Cc1ccccc1-2`, the IC50 was > 20 µM (inactive). Still for that read-out and setting: the result for `O=c1[nH]c(CN2CCCC2)nc2c1C1(CCCC1)Cc1ccccc1-2` reads > 20 µM (inactive). As to `O=c1[nH]c(CN2CCOCC2)nc2c1C1(CCCC1)Cc1ccccc1-2`, the IC50 is > 20 µM (inactive). For the compound `C=C(C)Cn1c(=O)c2c(n3cnnc13)-c1ccccc1CC21CCCC1`, the IC50 was > 20 µM (inactive).

As to `O=c1c2c(n3nnnc3n1Cc1ccc(Cl)cc1)-c1ccccc1CC21CCCC1`, the negative logarithm of the IC50 (pIC50) was 5.68.

As to `O=c1c2ccccc2nc2n1C1(CCCC1)Cc1ccccc1-2`, the IC50 is > 20 µM (inactive). On to `Cc1ccc2c(c1)-c1c(c(=O)n(Cc3ccccc3)c3nnnn13)C1(CCCCC1)C2`, for which the pIC50 is 4.87. Turning to `COc1ccc2c(c1)-c1c(c(=O)n(Cc3ccccc3)c3nnnn13)C1(CCCC1)C2`, the IC50 is > 20 µM (inactive). As to `O=c1c2c(n3nnnc3n1Cc1ccccc1)-c1cc(F)ccc1CC21CCCC1`, the IC50 was > 20 µM (inactive).

Turning to `CC1(C)Cc2ccccc2-c2c1c(=O)n(Cc1ccccc1)c1nncn21`, the IC50 was > 20 µM (inactive). Consider `C=C(C)Cn1c(=O)c2c(n3nnnc13)-c1ccccc1CC21CCCC1`, for which the IC50 was > 20 µM (inactive). As to `O=c1c2c(-c3ccccc3)n3ncnc3nc2ccn1-c1ccccc1`, the IC50 was > 20 µM (inactive). Consider `COc1ccc2c(c1)-c1c(c(=O)n(Cc3ccc(F)cc3)c3nncn13)C(C)(C)C2`, for which the IC50 is > 20 µM (inactive). Take `Cc1ccc2c(c1)-c1c(c(=O)n(Cc3ccc(F)cc3)c3nncn13)C1(CCCCC1)C2`: the pIC50 was 6.22. Same read-out and setting: the result for `COc1ccc(Cn2c(=O)c3c(n4nnnc24)-c2cc(C)ccc2CC3(C)C)cc1` reads 5.40. On to `Cn1c(=S)[nH]c2c(c1=O)C1(CCCCC1)Cc1ccccc1-2`, for which the IC50 was > 20 µM (inactive).

`O=c1c2c(n3nnnc3n1Cc1ccccc1)-c1ccccc1CC21CCCCC1`: the pIC50 was 5.38. Still for that read-out and setting: the result for `Cc1ccc2c(c1)-c1c(c(=O)n(Cc3ccc(F)cc3)c3nnnn13)C1(CCCCC1)C2` reads 5.09. `O=c1c2c(n3cnnc3n1C1CCCCC1)-c1ccccc1CC21CCCCC1`: the IC50 was > 20 µM (inactive). `COc1ccc2c(c1)-c1c(c(=O)n(Cc3ccc(Cl)cc3)c3nnnn13)C(C)(C)C2`: the IC50 is > 20 µM (inactive). On the same count and under the same terms, the result for `O=c1c2c(nc3[nH]ncn13)-c1ccccc1CC21CCCCC1` reads > 20 µM (inactive). Consider `Cc1ccc2c(c1)-c1c(c(=O)n(Cc3ccc(Cl)cc3)c3nnnn13)C1(CCCCC1)C2`, for which the IC50 was > 20 µM (inactive).

As for `O=c1c2c(nc3[nH]ncn13)-c1ccccc1CC21CCCC1`, the IC50 is > 20 µM (inactive). Regarding `O=C1CC(c2ccc(F)cc2)CC2=C1C(c1cccc(Cl)c1)n1ncnc1N2` (stereo not drawn), the IC50 is > 20 µM (inactive). As for `COc1ccc(Cn2c(=O)c3c(n4nnnc24)-c2ccccc2CC32CCCC2)cc1`, the pIC50 was 6.41. `O=c1[nH]c(NCCCO)nc2c1C1(CCCCC1)Cc1ccccc1-2`: the IC50 was > 20 µM (inactive). The same measure, in the same setting: the result for `Cc1ccc2c(c1)-c1c(c(=O)n(Cc3ccc(Cl)cc3)c3nncn13)C1(CCCCC1)C2` reads > 20 µM (inactive); that for `O=C1CC(c2ccccc2F)c2c(n3ncnc3[nH]c2=O)N1` (stereo not drawn), > 20 µM (inactive). Consider `COc1ccc2c(c1)-c1c(c(=O)n(Cc3ccc(Cl)cc3)c3nnnn13)C1(CCCC1)C2`, for which the IC50 is > 20 µM (inactive). Consider `CC1CC(=O)C2=C(C1)Nc1ncnn1C2c1cccnc1` (stereo not drawn), for which the IC50 was > 20 µM (inactive). For the compound `COc1ccc2c(c1)-c1c(c(=O)n(Cc3ccccc3)c3nncn13)C1(CCCC1)C2`, the IC50 was > 20 µM (inactive). As for `COc1ccc(Cn2c(=O)c3c(n4cnnc24)-c2cc(C)ccc2CC3(C)C)cc1`, the pIC50 is 5.08.

Regarding `O=c1c2c(n3cnnc3n1Cc1ccc(Cl)cc1)-c1ccccc1CC21CCCC1`, the pIC50 was 5.47. For the compound `CC1(C)CC(n2c(=S)[nH]c3c(c2=O)C2(CCCC2)Cc2ccccc2-3)CCO1` (stereo not drawn), the IC50 is > 20 µM (inactive).

For `COc1ccc2c(c1)-c1c(c(=O)n(Cc3ccccc3)c3nncn13)C(C)(C)C2`, the IC50 is > 20 µM (inactive). Same read-out and setting: the result for `Cn1c(=O)c2c(n3cnnc13)-c1ccccc1CC21CCCC1` reads > 20 µM (inactive); that for `O=c1c2c(n3cnnc3n1Cc1ccccc1)-c1ccccc1CC21CCCCC1`, > 20 µM (inactive); that for `COc1ccc2c(c1)-c1c(c(=O)n(Cc3ccc(Cl)cc3)c3nncn13)C1(CCCC1)C2`, > 20 µM (inactive). Still for that read-out and setting: the result for `O=c1c2c(-c3ccccc3)n3ncnc3nc2ccn1-n1cnnc1` reads > 20 µM (inactive). With `O=c1c2c(n3nnnc3n1Cc1ccc(F)cc1)-c1ccccc1CC21CCCC1`, the pIC50 was 5.81.

`CC1(C)Cc2ccccc2-c2nc3nn[nH]n3c(=O)c21`: the IC50 was > 20 µM (inactive). Consider `COc1ccc2c(c1)-c1c(c(=O)n(Cc3ccccc3)c3nnnn13)C(C)(C)C2`, for which the pIC50 is 5.39. Turning to `Cc1ccc2c(c1)-c1c(c(=O)n(Cc3ccccc3)c3nncn13)C(C)(C)C2`, the IC50 is > 20 µM (inactive).

Turning to `O=c1c2cnc3nc(-c4ccccc4)nn3c2ccn1CCc1cnc[nH]1`, the IC50 is > 20 µM (inactive). On to `Cc1ccc2c(c1)-c1c(c(=O)n(Cc3ccccc3)c3nncn13)C1(CCCCC1)C2`, for which the pIC50 was 5.31.

For `O=c1c2ccccc2nc2n1C1(CCCCC1)Cc1ccccc1-2`, the IC50 was > 20 µM (inactive). In the case of `Cc1ccc2c(c1)-c1c(c(=O)n(Cc3ccccc3)c3nnnn13)C(C)(C)C2`, the pIC50 was 5.24. On to `O=C1CCCC2=C1C(c1cc(Br)ccc1F)n1ncnc1N2` (stereo not drawn), for which the IC50 was > 20 µM (inactive). As to `O=c1c2c(n3nnnc3n1-c1ccccc1)-c1ccccc1CC21CCCC1`, the IC50 was > 20 µM (inactive). On the same count and under the same terms, the result for `c1ccc(OCc2nc3c4c(ncn3n2)-c2ccccc2CC42CCCC2)cc1` reads > 20 µM (inactive); that for `COc1ccc2c(c1)-c1c(c(=O)n(Cc3ccc(F)cc3)c3nnnn13)C(C)(C)C2`, > 20 µM (inactive). For the compound `O=c1c2c(n3cnnc3n1Cc1ccccc1)-c1ccccc1CC21CCCC1`, the negative logarithm of the IC50 (pIC50) was 5.28. Consider `O=c1c2c(nc3n1CCS3)-c1ccccc1CC21CCCCC1`, for which the IC50 is > 20 µM (inactive). For `COc1ccc2c(c1)-c1c(c(=O)n(Cc3ccc(Cl)cc3)c3nncn13)C(C)(C)C2`, the IC50 is > 20 µM (inactive). As for `O=c1c2cnc3ncnn3c2ccn1CCc1cnc[nH]1`, the IC50 is > 20 µM (inactive). Take `O=c1c2c(n3nnnc3n1Cc1ccccc1)-c1ccccc1CC21CCCC1`: the pIC50 was 5.48.

`CC1(C)Cc2ccccc2-c2c1c(=O)n(Cc1ccccc1)c1nnnn21`: the IC50 is > 20 µM (inactive). As to `O=c1c2c(n3nnnc3n1Cc1ccccc1)-c1cc(F)ccc1CC21CCCCC1`, the pIC50 was 6.11.
